Measurements from ChEMBL document CHEMBL3120066, “Discovery of a novel class of potent HCV NS4B inhibitors: SAR studies on piperazinone derivatives” (J Med Chem, 2014).

Test system: Hepatitis C virus
Experiment: Antiviral activity against HCV1b infected in clone A and ET-lunet cells assessed as inhibition of viral replication after 4 days by RT-PCR analysis
Type: functional, organism-based, Hepacivirus hominis
Settings: genotype 1b, 96 h
Method in brief: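 Run in HCV genotype 1a and 1b replicon cells; each reported value is the mean of n = 2 independent determinations.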

EC90 [nM]	EC50 [nM]	SMILES
1500	–	CC(C)C[C@H]1CN(C(=O)/C=C/c2ccc(F)cc2)[C@@H](CC(C)C)C(=O)N1
3200	–	CC(C)C[C@H]1CN(C(=O)C#Cc2ccccc2)[C@@H](CC(C)C)C(=O)N1
1600	–	CC(C)C[C@H]1CN(C(=O)/C=C/c2ccc(Cl)cc2)[C@@H](CC(C)C)C(=O)N1
2300	–	CC(C)C[C@H]1CN(C(=O)/C=C/c2ccccc2)[C@@H](CC(C)C)C(=O)N1
180	–	Cc1ccc([C@H]2CN(C(=O)c3cc(-c4ccc(F)cc4)on3)[C@@H](CC(C)C)C(=O)N2)s1
> 10000	–	CC[C@@H](C)[C@H]1CN(C(=O)c2cc(-c3ccc(F)cc3)on2)[C@@H](CC(C)C)C(=O)N1
650	–	CC(C)C[C@H]1CN(C(=O)c2cc(-c3ccc(F)c(F)c3)on2)[C@@H](CC(C)C)C(=O)N1
> 10000	–	CC(C)C[C@H]1CN(C(=O)[C@@H]2C[C@H]2c2ccccc2)[C@H](CC(C)C)C(=O)N1
> 10000	–	CC(C)C[C@H]1CN(C(=O)c2cc(-c3ccccc3)[nH]n2)[C@@H](CC(C)C)C(=O)N1
8800	–	CC(C)C[C@H]1CN(C(=O)[C@@H]2C[C@H]2c2ccccc2)[C@@H](CC(C)C)C(=O)N1C
> 10000	–	CC(C)C[C@H]1CN(C(=O)C2CC2)[C@@H](CC(C)C)C(=O)N1
> 10000	–	COC[C@H]1CN(C(=O)c2cc(-c3ccc(F)cc3)on2)[C@@H](CC(C)C)C(=O)N1
900	–	CCC[C@H]1CN(C(=O)[C@@H]2C[C@H]2c2ccccc2)[C@@H](CC(C)C)C(=O)N1
> 10000	–	CC(C)C[C@H]1CN(C(=O)c2cn(-c3ccccc3)cn2)[C@@H](CC(C)C)C(=O)N1
> 10000	–	CC(C)C[C@H]1CN(C(=O)c2cc(-c3ccc(N(C)C)cc3)on2)[C@@H](CC(C)C)C(=O)N1
> 10000	–	CC(C)C[C@H]1CN(C(=O)[C@@H]2C[C@H]2c2ccccc2)[C@@H](CC(C)C)CN1
530	–	CCCC[C@H]1CN(C(=O)c2cc(-c3ccc(F)cc3)on2)[C@@H](CC(C)C)C(=O)N1
9700	–	CC(C)C[C@H]1CN(C(=O)/C=C/c2ccccc2Cl)[C@@H](CC(C)C)C(=O)N1

EC90 [nM]	EC50 [nM]	SMILES
1400	–	CC(C)C[C@H]1CN(C(=O)c2noc(-c3ccccc3)n2)[C@@H](CC(C)C)C(=O)N1
450	–	CC(C)C[C@H]1C(=O)N[C@@H](CC2CC2)CN1C(=O)c1cc(-c2ccc(F)cc2)on1
870	–	CC(C)C[C@H]1C(=O)N[C@@H](C2CCSCC2)CN1C(=O)c1cc(-c2ccc(F)cc2)on1
1530	–	CC(C)C[C@H]1CN(C(=O)c2cc(-c3ccc(C#N)cc3)on2)[C@@H](CC(C)C)C(=O)N1
> 10000	–	CC(C)C[C@H]1CN(C(=O)c2coc(-c3ccccc3)n2)[C@@H](CC(C)C)C(=O)N1
4	–	CC(C)C[C@H]1C(=O)N[C@@H](c2ccsc2Cl)CN1C(=O)c1cc(-c2ccc(F)cc2)on1
290	–	CC(C)C[C@H]1CN(C(=O)c2cc(-c3ccc(Cl)cc3)on2)[C@@H](CC(C)C)C(=O)N1
–	1.7	CCc1cc2c(cc1F)c(C#N)c(-c1ccc(S(=O)(=O)N[C@@H](C)C(F)(F)F)cn1)n2-c1ncccn1
690	–	CC(C)C[C@H]1C(=O)N[C@@H](C2CCC2)CN1C(=O)c1cc(-c2ccc(F)cc2)on1
240	–	CSC[C@H]1CN(C(=O)c2cc(-c3ccc(F)cc3)on2)[C@@H](CC(C)C)C(=O)N1
390	–	CSCC[C@H]1CN(C(=O)c2cc(-c3ccc(F)cc3)on2)[C@@H](CC(C)C)C(=O)N1
1540	–	Cc1ccc(-c2cc(C(=O)N3C[C@H](CC(C)C)NC(=O)[C@@H]3CC(C)C)no2)cc1
1800	–	CC(C)C[C@H]1C(=O)N[C@@H](C(C)(C)C)CN1C(=O)c1cc(-c2ccc(F)cc2)on1
> 10000	–	CC(C)C[C@H]1C(=O)N[C@@H](c2nccs2)CN1C(=O)c1cc(-c2ccc(F)cc2)on1
680	–	CC(C)C[C@H]1C(=O)N[C@@H](c2ccc[nH]2)CN1C(=O)c1cc(-c2ccc(F)cc2)on1
2740	–	CC(C)C[C@H]1C(=O)N[C@@H](CN(C)C)CN1C(=O)c1cc(-c2ccc(F)cc2)on1
1350	–	COc1ccc(-c2cc(C(=O)N3C[C@H](CC(C)C)NC(=O)[C@@H]3CC(C)C)no2)cc1
